# Results of several laboratories.
# Protocols differ between the studies behind these lines.
# Observed: metabolic stability
SMILES,test system,conditions,half-life
CCc1cccc(CC)c1-n1c(C)c(C(=O)N2CCNCC2)cc(-c2nc(-c3ccc(Cl)cc3)cs2)c1=O,"rat, liver microsomes","1 µM, pH 7.4",> 30 min
CCOc1c(O)cc(Br)c2c1CN1CCc3cc(OCC(F)F)c(O)cc3[C@@H]1C2,"rat, liver S9","2 µM, pH 7.4",5.71 min
COc1ccc(CNC(=O)c2c(C)nc3cc(C)ccn23)cc1,"rat, liver microsomes",,19 min
O=[N+]([O-])c1ccc(CNc2nc(NCc3cccc(C(F)(F)F)c3)nc3[nH]cnc23)cc1,"rat, liver microsomes","1 µM, pH 7.4",17 min
CCc1cccc(CC)c1-n1c(C)c(C(=O)NC)cc(-c2nc(-c3ccc(Cl)cc3)cs2)c1=O,"rat, liver microsomes","1 µM, pH 7.4",1.5 min
O=C(N[C@H](Cc1c[nH]c2ccccc12)C(=O)Nc1ccncc1)c1ccc(-c2cc(F)ccc2F)cc1F,"rat, liver microsomes",,17 min
Cc1ccc2c(c1)nc(CCc1cccc3cccnc13)n2-c1ccccc1,"rat, liver microsomes",1.5 µM,0.87 min
O=c1ccc2ccc(O)cc2o1,"rat, liver S9","2 µM, pH 7.4",6.54 min
N#Cc1ccc(C[C@@H](NC(=O)Nc2ccc(F)cc2)C(=O)N2CCc3ccc(F)cc32)cc1,"rat, liver microsomes","10 µM, pH 7.4",> 15 min
O=C(OC(C(F)(F)F)C(F)(F)F)N1CCc2ccccc2C1,"rat, liver microsomes",,12 min
N#Cc1cc(NC(=O)[C@H]2c3ccccc3C(=O)N(CC(F)(F)F)[C@@H]2c2cccnc2)ccc1F,"rat, liver microsomes",,> 240 min
O=C(OC(C(F)(F)F)C(F)(F)F)N1Cc2ccc(OCCN3CCOCC3)cc2C1,"rat, liver microsomes",,17 min
CCCCN1C(=O)C(COC)NC(=O)C12CCN(Cc1ccc(Oc3ccccc3)cc1)CC2.Cl (stereo not drawn),"rat, liver microsomes",5 µM,16 min
CC(C)(C)C[C@@H]1N[C@@H](C(=O)N[C@H]2C[C@](C)(O)C2)[C@H](c2cccc(Cl)c2F)[C@]12C(=O)Nc1cc(Cl)ccc12,"rat, liver microsomes",,> 60 min
O=C(O)c1ccccc1-c1c2cc(Cl)c(=O)cc-2oc2cc(O)c(Cl)cc12,"male Sprague-Dawley rat, liver microsomes",,250 min
